# Test system: HEK-293T
# Assay: Multiplex assay against HEK293T
# Assay type: toxicity, cell-based
# Conditions: human
# Summary of the method: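 Live cells carried four stains from seeding: Hoechst33342, BioTracker Green Microtubule Cytoskeleton Dye, MitoTracker Red and Annexin V Alexa Fluor 680. They were imaged on a CQ1 microscope at 37°C and 5% CO2 after compound addition. Using CellPathfinder machine-learning gating, cells were split into Hoechst high-intensity objects or normal cells, normal cells into healthy, pyknosed or fragmented nuclei, and pyknosed cells into mitotic or apoptotic; tubulin, mitochondrial-mass and membrane-permeability phenotypes are per cents of healthy-nucleus cells.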
# [1] = 12 h, 1 µM, compound concentration 1 uM, replicate 1
# [2] = 12 h, 1 µM, compound concentration 1 uM, replicate 2
# [3] = 12 h, 10 µM, compound concentration 10 uM, replicate 1
# [4] = 12 h, 10 µM, compound concentration 10 uM, replicate 2
# [5] = 24 h, 1 µM, compound concentration 1 uM, replicate 1
# [6] = 24 h, 1 µM, compound concentration 1 uM, replicate 2
# [7] = 24 h, 10 µM, compound concentration 10 uM, replicate 1
# [8] = 24 h, 10 µM, compound concentration 10 uM, replicate 2
# [9] = 48 h, 1 µM, compound concentration 1 uM, replicate 1
# [10] = 48 h, 1 µM, compound concentration 1 uM, replicate 2
# [11] = 48 h, 10 µM, compound concentration 10 uM, replicate 1
# [12] = 48 h, 10 µM, compound concentration 10 uM, replicate 2
compound,measurement,setting,value
O=C(CCCc1ccccc1)Nc1nc2ccccc2c(=O)s1,Population Apoptotic (%),[1],30%
same,Population Fragmented Nuclei (%),[1],4%
same,Population Healthy Nuclei (%),[1],83%
same,Population Hoechst High Intensity Objects (%),[1],6%
same,Population Membrane Permeable-Phenotype (%),[1],0%
same,Population Mitochondria Different-Phenotype (%),[1],37%
same,Population Mitotic Cells (%),[1],70%
same,Population Normal (%),[1],93%
same,Population Pyknosed Nuclei (%),[1],11%
same,Population Tubulin-Different-Phenotype (%),[1],32%
same,Total Cell Count,[1],372
same,Population Apoptotic (%),[2],43%
same,Population Fragmented Nuclei (%),[2],7%
same,Population Healthy Nuclei (%),[2],74%
same,Population Hoechst High Intensity Objects (%),[2],13%
same,Population Mitochondria Different-Phenotype (%),[2],63%
same,Population Mitotic Cells (%),[2],56%
same,Population Normal (%),[2],86%
same,Population Pyknosed Nuclei (%),[2],17%
same,Population Tubulin-Different-Phenotype (%),[2],36%
same,Total Cell Count,[2],267
same,Population Apoptotic (%),[3],30%
same,Population Fragmented Nuclei (%),[3],10%
same,Population Healthy Nuclei (%),[3],80%
same,Population Hoechst High Intensity Objects (%),[3],9%
same,Population Membrane Permeable-Phenotype (%),[3],0%
same,Population Mitochondria Different-Phenotype (%),[3],47%
same,Population Mitotic Cells (%),[3],69%
same,Population Normal (%),[3],90%
same,Population Pyknosed Nuclei (%),[3],9%
same,Population Tubulin-Different-Phenotype (%),[3],27%
same,Total Cell Count,[3],555
same,Population Apoptotic (%),[4],44%
same,Population Fragmented Nuclei (%),[4],7%
same,Population Healthy Nuclei (%),[4],74%
same,Population Hoechst High Intensity Objects (%),[4],27%
same,Population Mitochondria Different-Phenotype (%),[4],68%
same,Population Mitotic Cells (%),[4],55%
same,Population Normal (%),[4],72%
same,Population Pyknosed Nuclei (%),[4],17%
same,Population Tubulin-Different-Phenotype (%),[4],26%
same,Total Cell Count,[4],371
same,Population Apoptotic (%),[5],20%
same,Population Fragmented Nuclei (%),[5],8%
same,Population Healthy Nuclei (%),[5],81%
same,Population Hoechst High Intensity Objects (%),[5],5%
same,Population Membrane Permeable-Phenotype (%),[5],1%
same,Population Mitochondria Different-Phenotype (%),[5],21%
same,Population Mitotic Cells (%),[5],79%
same,Population Normal (%),[5],94%
same,Population Pyknosed Nuclei (%),[5],10%
same,Population Tubulin-Different-Phenotype (%),[5],15%
same,Total Cell Count,[5],538
same,Population Apoptotic (%),[6],45%
same,Population Fragmented Nuclei (%),[6],9%
same,Population Healthy Nuclei (%),[6],78%
same,Population Hoechst High Intensity Objects (%),[6],8%
same,Population Membrane Permeable-Phenotype (%),[6],0%
same,Population Mitochondria Different-Phenotype (%),[6],38%
same,Population Mitotic Cells (%),[6],54%
same,Population Normal (%),[6],91%
same,Population Pyknosed Nuclei (%),[6],12%
same,Population Tubulin-Different-Phenotype (%),[6],13%
same,Total Cell Count,[6],370
same,Population Apoptotic (%),[7],33%
same,Population Fragmented Nuclei (%),[7],10%
same,Population Healthy Nuclei (%),[7],80%
same,Population Hoechst High Intensity Objects (%),[7],6%
same,Population Membrane Permeable-Phenotype (%),[7],0%
same,Population Mitochondria Different-Phenotype (%),[7],38%
same,Population Mitotic Cells (%),[7],66%
same,Population Normal (%),[7],93%
same,Population Pyknosed Nuclei (%),[7],9%
same,Population Tubulin-Different-Phenotype (%),[7],29%
same,Total Cell Count,[7],661
same,Population Apoptotic (%),[8],52%
same,Population Fragmented Nuclei (%),[8],8%
same,Population Hoechst High Intensity Objects (%),[8],24%
same,Population Mitochondria Different-Phenotype (%),[8],47%
same,Population Mitotic Cells (%),[8],47%
same,Population Normal (%),[8],75%
same,Population Pyknosed Nuclei (%),[8],11%
same,Population Tubulin-Different-Phenotype (%),[8],20%
same,Total Cell Count,[8],444
same,Population Apoptotic (%),[9],20%
same,Population Fragmented Nuclei (%),[9],11%
same,Population Healthy Nuclei (%),[9],82%
same,Population Hoechst High Intensity Objects (%),[9],2%
same,Population Membrane Permeable-Phenotype (%),[9],1%
same,Population Mitochondria Different-Phenotype (%),[9],15%
same,Population Mitotic Cells (%),[9],79%
same,Population Normal (%),[9],97%
same,Population Pyknosed Nuclei (%),[9],6%
same,Population Tubulin-Different-Phenotype (%),[9],11%
same,Total Cell Count,[9],820
same,Population Apoptotic (%),[10],38%
same,Population Fragmented Nuclei (%),[10],10%
same,Population Healthy Nuclei (%),[10],80%
same,Population Hoechst High Intensity Objects (%),[10],4%
same,Population Membrane Permeable-Phenotype (%),[10],0%
same,Population Mitochondria Different-Phenotype (%),[10],28%
same,Population Mitotic Cells (%),[10],61%
same,Population Normal (%),[10],95%
same,Population Pyknosed Nuclei (%),[10],8%
same,Population Tubulin-Different-Phenotype (%),[10],13%
same,Total Cell Count,[10],534
same,Population Apoptotic (%),[11],22%
same,Population Fragmented Nuclei (%),[11],14%
same,Population Healthy Nuclei (%),[11],79%
same,Population Hoechst High Intensity Objects (%),[11],4%
same,Population Membrane Permeable-Phenotype (%),[11],0%
same,Population Mitochondria Different-Phenotype (%),[11],21%
same,Population Mitotic Cells (%),[11],77%
same,Population Normal (%),[11],95%
same,Population Pyknosed Nuclei (%),[11],6%
same,Population Tubulin-Different-Phenotype (%),[11],16%
same,Total Cell Count,[11],984
same,Population Apoptotic (%),[12],68%
same,Population Fragmented Nuclei (%),[12],13%
same,Population Healthy Nuclei (%),[12],77%
same,Population Hoechst High Intensity Objects (%),[12],11%
same,Population Membrane Permeable-Phenotype (%),[12],1%
same,Population Mitochondria Different-Phenotype (%),[12],30%
same,Population Mitotic Cells (%),[12],31%
same,Population Normal (%),[12],88%
same,Population Pyknosed Nuclei (%),[12],9%
same,Total Cell Count,[12],567

# — ChEMBL document CHEMBL5058577, “EUbOPEN Chemogenomics Library 2 (Multiplex)” (2022)
